Source: ChEMBL document CHEMBL1154107, “Inhibitors of VIM-2 by screening pharmacologically active and click-chemistry compound libraries” (Bioorg Med Chem, 2009)
Converted amounts (≈) assume the structure as drawn. The source made the active and inactive calls. No cut-off for these calls is given here.

Experiments:
[1] = Inhibition of VIM2 using CCF2 as substrate at 44 uM after 15 mins by FRET assay
Summary of the method: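 VIM-2 (0.1 nM final) in 50 mM HEPES, 50 μM ZnSO4, 0.05% Brij 35, pH 7.1, preincubated 15 min at RT with compound; CCF2-FA added to 10 μM, 25 min at RT, stopped with EDTA. Ratiometric fluorescence read at excitation 409 nm, emission 460/535 nm. Triplicate ten-point 1:3 dilutions; IC50 from four-parameter fit of ratio data.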

[2] = test system: Escherichia coli; assay: Antibacterial activity against imipenem-resistant Escherichia coli BL21(DE3) expressing VIM2 gene after 18 hrs by twofold serial broth dilution method; assay type: functional
Summary of the method: (§1)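 Two-fold serial broth dilution MIC per CLSI, 10-point dilutions in Iso-Sensitest broth, 2 mL tubes. BL21 grown 5 h at 37°C in LB (kanamycin 30 μg/mL for pET-9a VIM-2 transformants). Inoculum 5 × 10^5 CFU/mL; shaken ≥18 h at 37°C aerobically.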

[3] = Inhibition of TEM-1 using nitrocefin as substrate at 25 uM after 15 mins by microtiter plate assay
[4] = Inhibition of IMP1 using nitrocefin as substrate at 56 uM after 15 mins by microtiter plate assay
[5] = Inhibition of VIM2 using nitrocefin as substrate by rapid dilution method
[6] = Inhibition of VIM2 using CCF2 as substrate after 15 mins by FRET assay
[7] = Inhibition of IMP1 using nitrocefin as substrate after 15 mins by microtiter plate assay
[8] = test system: Escherichia coli; assay: Antibacterial activity against imipenem-non resistant Escherichia coli BL21(DE3) after 18 hrs by twofold serial broth dilution method; assay type: functional; summary of the method: as §1
[9] = Inhibition of TEM-1 using nitrocefin as substrate after 15 mins by microtiter plate assay
[10] = Inhibition of VIM2 using nitrocefin as substrate after 15 mins by microtiter plate assay
[11] = test system: Enterobacter cloacae; assay: Inhibition of Enterobacter cloacae AmpC using nitrocefin as substrate at 25 uM after 15 mins by microtiter plate assay
[12] = Inhibition of Enterobacter cloacae AmpC using nitrocefin as substrate after 15 mins by microtiter plate assay
[13] = test system: Escherichia coli BL21(DE3); assay: Inhibition of VIM2 in imipenem-resistant Escherichia coli BL21(DE3) assessed as potentiation of imipenem-induced bactericidal activity at 50 uM after 18 hrs by twofold serial broth dilution method
[14] = Inhibition of VIM2 using nitrocefin as substrate at 56 uM after 15 mins by microtiter plate assay
[15] = Inhibition of IMP1 in Escherichia coli
[16] = test system: Escherichia coli; assay: Bacteriostatic activity against imipenem-non resistant Escherichia coli BL21(DE3) at […] after 24 hrs by broth microdilution method; assay type: functional
[17] = test system: Escherichia coli BL21(DE3); assay: (§2) Inhibition of VIM2 in imipenem-resistant Escherichia coli BL21(DE3) assessed as potentiation of imipenem-induced bactericidal activity at […] after 18 hrs by checkerboard microdilution method
[18] = test system: Escherichia coli BL21(DE3); assay: as §2; remark: listed apart in the source
[19] = test system: Escherichia coli; assay: Bacteriostatic activity against imipenem-resistant Escherichia coli BL21(DE3) expressing VIM2 gene at […] after 24 hrs by broth microdilution method; assay type: functional
[20] = test system: Escherichia coli; assay: Bactericidal activity against imipenem-non resistant Escherichia coli BL21(DE3) at […] after 24 hrs by broth microdilution method; assay type: functional
[21] = test system: Escherichia coli; assay: Bactericidal activity against imipenem-resistant Escherichia coli BL21(DE3) expressing VIM2 gene at […] after 24 hrs by broth microdilution method; assay type: functional
[22] = test system: Escherichia coli BL21(DE3); assay: Inhibition of VIM2 in imipenem-resistant Escherichia coli BL21(DE3) assessed as potentiation of imipenem-induced bactericidal activity at 4.2 ug/mL after 18 hrs by checkerboard microdilution method
Summary of the method: (§3)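 Checkerboard in 96-well plates, 0.2 mL. […] BL21/VIM-2 pre-grown 5 h at 37°C with kanamycin; inoculum 1 × 10^6 CFU/mL. Shaken ≥18 h at 37°C. MIC read per CLSI; synergy by ΣFIC; QC strain ATCC 35218.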

[23] = test system: Escherichia coli; assay: Bactericidal activity against imipenem-resistant Escherichia coli BL21(DE3) expressing VIM2 gene at […] after 6 hrs by broth microdilution method; assay type: functional
[24] = test system: Escherichia coli; assay: Selectivity ratio of MIC for imipenem-resistant Escherichia coli BL21(DE3) expressing VIM2 gene to MIC for imipenem-non resistant Escherichia coli BL21(DE3); assay type: functional
[25] = test system: Escherichia coli; assay: Bactericidal activity against imipenem-non resistant Escherichia coli BL21(DE3) at […] up to 6 hrs by broth microdilution method; assay type: functional
[26] = test system: Escherichia coli BL21(DE3); assay: Inhibition of VIM2 in imipenem-resistant Escherichia coli BL21(DE3) assessed as potentiation of imipenem-induced bactericidal activity at 4.5 ug/mL after 18 hrs by checkerboard microdilution method; summary of the method: as §3
[27] = test system: Escherichia coli; assay: Bactericidal activity against imipenem-resistant Escherichia coli BL21(DE3) expressing VIM2 gene at […] up to 6 hrs by broth microdilution method; assay type: functional
[28] = Inhibition of VIM2 using CCF2 as substrate at 36 uM after 15 mins by FRET assay
Summary of the method: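 FRET endpoint assay in 50 mM HEPES, 50 μM ZnSO4, 0.05% Brij 35, pH 7.1. VIM-2 (0.1 nM final) preincubated 15 min at RT with compound. CCF2-FA added to 10 μM final, 25 min at RT, stopped with EDTA. Excitation 409 nm, emissions 460 and 535 nm, read as ratio. Triplicate dilution series starting at 56 μM nominal.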

[29] = test system: Escherichia coli; assay: Bactericidal activity against imipenem-non resistant Escherichia coli BL21(DE3) at […] after 6 hrs by broth microdilution method; assay type: functional
[30] = Inhibition of IMP1 using nitrocefin as substrate at 140 uM after 15 mins by microtiter plate assay
[31] = Inhibition of VIM2 using nitrocefin as substrate at 15 uM after 15 mins by microtiter plate assay
[32] = test system: Escherichia coli BL21(DE3); assay: Inhibition of VIM2 in imipenem-resistant Escherichia coli BL21(DE3) assessed as potentiation of imipenem-induced bactericidal activity at 8.9 ug/mL after 18 hrs by checkerboard microdilution method; summary of the method: as §3

C#CCCOCc1nn[nH]c1CNS(=O)(=O)c1ccc(I)cc1
inhibition [1]: 76% | MIC [2]: > 60 µg/mL | inhibition [3]: 0% | inhibition [4]: 0% | Ki [5]: 0.41 µM | IC50 [6]: 1.3 µM | IC50 [7]: > 56 µM | MIC [8]: > 60 µg/mL | IC50 [9]: > 25 µM | IC50 [10]: 3.3 µM | inhibition [11]: 0% | IC50 [12]: > 25 µM | Activity [13]: inactive | inhibition [14]: 79%

O=C(O)CC(Cc1ccccc1Cl)C(=O)O (stereo not given)
IC50 [6]: 50 µM | IC50 [7]: 1.6 µM | Ki [7]: 1.6 µM | IC50 [10]: 33 µM | Ki [15]: 3.3 µM

O=C1c2c(O)ccc(O)c2C(=O)c2c(NCCNCCO)ccc(NCCNCCO)c21
Activity [16]: inactive | Activity [17]: Active | Activity [18]: Active | Activity [19]: inactive | Activity [20]: inactive | Activity [21]: inactive | Activity [13]: Active | Activity [22]: Active

4-[sequence] ACID
Activity [16]: inactive | MIC [2]: 17.9 µg/mL | Activity [17]: Active | Activity [23]: inactive | inhibition [3]: 0% | Activity [19]: inactive | Ratio [24]: 9 | Activity [25]: Active | Activity [26]: Active | Activity [27]: Active | MIC [8]: 17.9 µg/mL | inhibition [28]: 83% | inhibition [11]: 0% | Activity [29]: inactive | inhibition [30]: 0% | inhibition [31]: 80% | Activity [13]: Active | Activity [32]: Active

C[C@@H](O)[C@H]1C(=O)N2C(C(=O)O)=C(SCCNC=N)C[C@H]12 [IMIPENEM ANHYDROUS]
MIC [8]: 0.2 µg/mL (≈ 0.668 µM)

4-CHLOROMERCURIBENZOIC ACID
IC50 [9]: > 25 µM | IC50 [12]: > 25 µM

Cn1cc(Cc2nn[nH]c2CNS(=O)(=O)c2ccc(I)cc2)c2ccccc21
IC50 [10]: > 56 µM | inhibition [14]: 11%

Cc1ccc(Cl)cc1N1CCN(Cc2nn[nH]c2CNS(=O)(=O)c2ccc(I)cc2)CC1
IC50 [10]: > 56 µM | inhibition [14]: 0%

CC1(C)OCC(COCc2nn[nH]c2CNS(=O)(=O)c2ccc(I)cc2)O1 (stereo not given)
IC50 [10]: > 56 µM | inhibition [14]: 31%

COCc1nn[nH]c1CNS(=O)(=O)c1ccc(I)cc1
inhibition [1]: 90% | MIC [2]: > 60 µg/mL | inhibition [3]: 0% | inhibition [4]: 0% | Ki [5]: 1.41 µM | IC50 [6]: 4.1 µM | IC50 [7]: > 56 µM | MIC [8]: > 60 µg/mL | IC50 [9]: > 25 µM | IC50 [10]: 7.3 µM | inhibition [11]: 0% | IC50 [12]: > 25 µM | Activity [13]: inactive | inhibition [14]: 74%

O=S(=O)(NCc1[nH]nnc1CN1CCN(c2ccc(Cl)c(Cl)c2)CC1)c1ccc(I)cc1
IC50 [10]: > 56 µM | inhibition [14]: 5%
